Test results published in PMC5497724 (Cancer Science, 2017).

Tests used:
[1] = test system: HT1080 cells; experiment: Western blot analysis of PI3K pathway and histone acetylation; format: cell-based, human; conditions: 3 h
Procedure, shortened: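 HT1080 cells in RPMI-1640 with 10% FBS were handled as in the proliferation assay: 8 × 10³ cells seeded, 24 h at 37°C. Cells were treated 3 h with test compound (in DMSO) at various concentrations. Reference treatments were 2.5 μM SAHA, 1 μM GDC-0941 or both. Western blots probed phospho-AKT (Ser473, Thr308), AKT, phospho-S6, S6, acetyl-histone H3 and β-actin.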

[2] = rats, given orally; cited from earlier work
[3] = SCID mice, 4.4 mg/kg i.v.; 40% ethanol, 5% PEG 400, 55% normal saline; cited from earlier work

Question: With `O=C(CCCCCCC(=O)Nc1ccccc1)NO` [SAHA, Suberoylanilidehydroxamic acid] as the compound, how does the “acetylation of histone H3 (Western blot)” value [1] read?
Answer: Its value is “promoted acetylation of histone H3”.

Question: Which “drug levels after oral dosing vs i.v.” value [2] does the source give for `C/C=C1\NC(=O)[C@H]2CSSCC/C=C/[C@H](CC(=O)N[C@H](C(C)C)C(=O)N2)OC(=O)[C@H](C(C)C)NC1=O` [FK228, Romidepsin] here?
Answer: The value was “lower and more erratic drug levels than i.v. treatment”.

Question: And the AUC [3]?
Answer: Its AUC is 1123 ng·h/mL.

Question: Which “phosphorylation of AKT and S6 (Western blot)” value [1] does the source give for `CS(=O)(=O)N1CCN(Cc2cc3nc(-c4cccc5[nH]ncc45)nc(N4CCOCC4)c3s2)CC1` [GDC0941] here?
Answer: Its value is “inhibited the phosphorylation of AKT and S6 ribosomal protein”.
